*1 amine or outer side, *2 acyl side, *3 side chain or, on linkers, in order; H or OH if unused. Where a SMILES comes first, the peptide text is derived from it. [ ]: non-standard residue; d: D form. The star is where a group is joined. Doxorubicin(3'-N) = COc1cccc2c1C(=O)c1c(O)c3c(c(O)c1C2=O)C[C@@](O)(C(=O)CO)C[C@@H]3O[C@H]1C[C@H](N*)[C@H](O)[C@H](C)O1; X1 = COc1cccc2c1C(=O)c1c(O)c3c(c(O)c1C2=O)C[C@@](O)(C(=O)CO)C[C@@H]3OC1CC(N*)C(O)C(C)O1; Glutaryl = O=C(CCCC(=O)[*:2])[*:1]; Hyp = O=C(O)[C@@H]1C[C@@H](O)CN1; Chg = N[C@H](C(=O)O)C1CCCCC1; Orn = NCCC[C@H](N)C(=O)O
Experiments:
Mus musculus [1] = assay: Percentage weight reduction relative to vehicle control following intraperitoneal (ip) injection of conjugate dose for 5 consecutive days to nude mice bearing LNCaP tumor xenografts( 7.6 umol/kg dose); format: functional
Mus musculus [2] = assay: Maximum nonlethal drug dose which could be administered (ip) to non tumor bearing nude mice for 5 consecutive days; format: functional
LNCaP [3] = assay: Concentration required to kill 50% of tumor cells in PSA producing LNCaP human prostate cancer cell line; format: functional, cell-based
DuPro = assay: Concentration required to kill 50% of tumor cells in PSA nonproducing DuPRO human prostate cancer cell line; format: functional, cell-based
LNCaP [4] = assay: Percentage PSA reduction relative to vehicle control following intraperitoneal injection of conjugate dose for 5 consecutive days to nude mice bearing LNCaP tumor xenografts; format: functional, Homo sapiens
PSA = assay: Time required for PSA to hydrolyze 50% (t1/2); format: ADME; conditions: PSA (enzyme)
Mus musculus [5] = assay: Percentage weight reduction relative to vehicle control following intraperitoneal (ip) injection of conjugate dose for 5 consecutive days to nude mice bearing LNCaP tumor xenografts(36.6 umol/kg dose); format: functional
In short: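 Nude mice carrying xenografts of PSA-secreting human prostate LNCaP cells received the conjugate intraperitoneally once daily for 5 consecutive days. Circulating PSA and tumor weight were each expressed as percent reduction against vehicle-treated controls.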

Mus musculus [6] = assay: Percentage weight reduction relative to vehicle control following intraperitoneal (ip) injection of conjugate dose for 5 consecutive days to nude mice bearing LNCaP tumor xenografts( 22.4 umol/kg dose); format: functional
Mus musculus [7] = assay: Percentage weight reduction relative to vehicle control following intraperitoneal (ip) injection of conjugate dose for 5 consecutive days to nude mice bearing LNCaP tumor xenografts( 29.3 umol/kg dose); format: functional
Mus musculus [8] = assay: Percentage weight reduction relative to vehicle control following intraperitoneal (ip) injection of conjugate dose for 5 consecutive days to nude mice bearing LNCaP tumor xenografts( 21.5 umol/kg dose); format: functional
Mus musculus [9] = assay: Percentage weight reduction relative to vehicle control following intraperitoneal (ip) injection of conjugate dose for 5 consecutive days to nude mice bearing LNCaP tumor xenografts (2.8 umol/kg dose); format: functional

Row | Molecule | half-life (PSA) [h] | EC50 (LNCaP [3]) [µM] | EC50 (DuPro) [µM] | other results
1 | COc1cccc2c1C(=O)c1c(O)c3c(c(O)c1C2=O)C[C@@](O)(C(=O)CO)C[C@@H]3OC1CC(NC(=O)[C@H](N)CC(C)C)C(O)C(C)O1 (some centres not stated) | – | 6.7 | 14 | Reduction (Mus musculus [1]): -5%; MTD (Mus musculus [2]): 7.6 µM/kg; Reduction (LNCaP [4]): 10%
2 | COc1cccc2c1C(=O)c1c(O)c3c(c(O)c1C2=O)C[C@@](O)(C(=O)CO)C[C@@H]3O[C@H]1C[C@H](NC(=O)[C@H](C)NC(=O)[C@H](C)NC(=O)[C@H](C)NC(C)=O)[C@H](O)[C@H](C)O1 | – | > 100 | > 100 | –
3 | COc1cccc2c1C(=O)c1c(O)c3c(c(O)c1C2=O)C[C@@](O)(C(=O)CO)C[C@@H]3O[C@H]1C[C@H](NC(=O)[C@H](CC(C)C)NC(=O)[C@H](CO)NC(=O)[C@H](CO)NC(=O)[C@H](CCC(N)=O)NC(=O)[C@H](Cc2ccc(O)cc2)NC(=O)[C@H](CO)NC(=O)[C@H](C)NC(=O)[C@H](CCCCN)NC(=O)[C@H](CC(N)=O)NC(=O)[C@H](C)NC(C)=O)[C@H](O)[C@H](C)O1 (Ac-ANKASYQSSL-{Doxorubicin(3'-N)}) [listing 1 of 2 here] | – | 6.3 | > 100 | –
4 | COc1cccc2c1C(=O)c1c(O)c3c(c(O)c1C2=O)C[C@@](O)(C(=O)CO)C[C@@H]3O[C@H]1C[C@H](NC(=O)[C@H](CC(C)C)NC(=O)[C@H](CO)NC(=O)[C@H](CO)NC(=O)[C@H](CCC(N)=O)NC(=O)[C@H](Cc2ccc(O)cc2)NC(=O)[C@H](CO)NC(=O)[C@H](C)NC(=O)[C@H](CCCCN)NC(=O)[C@H](CC(N)=O)NC(=O)[C@H](C)NC(C)=O)[C@H](O)[C@H](C)O1 (Ac-ANKASYQSSL-{Doxorubicin(3'-N)}) [listing 2 of 2 here] | – | – | – | Reduction (Mus musculus [5]): 81%; MTD (Mus musculus [2]): >36.6 µM/kg; Reduction (LNCaP [4]): 87%
5 | COc1cccc2c1C(=O)c1c(O)c3c(c(O)c1C2=O)C[C@@](O)(C(=O)CO)C[C@@H]3OC1CC(NC(=O)[C@H](CC(C)C)NC(=O)[C@H](CO)NC(=O)[C@H](CCC(N)=O)NC(=O)[C@@H](NC(=O)[C@H](CO)NC(=O)[C@H](C)NC(=O)[C@H](CCCCN)NC(C)=O)C2CCCCC2)C(O)C(C)O1 (some centres not stated) (Ac-KAS[Chg]QSL-X1) [listing 1 of 2 here] | – | 4.5 | > 100 | –
6 | COc1cccc2c1C(=O)c1c(O)c3c(c(O)c1C2=O)C[C@@](O)(C(=O)CO)C[C@@H]3OC1CC(NC(=O)[C@H](CC(C)C)NC(=O)[C@H](CO)NC(=O)[C@H](CCC(N)=O)NC(=O)[C@@H](NC(=O)[C@H](CO)NC(=O)[C@H](C)NC(=O)[C@H](CCCCN)NC(C)=O)C2CCCCC2)C(O)C(C)O1 (some centres not stated) (Ac-KAS[Chg]QSL-X1) [listing 2 of 2 here] | – | – | – | Reduction (Mus musculus [6]): 73%; MTD (Mus musculus [2]): 29.9 µM/kg; Reduction (LNCaP [4]): 95%
7 | COc1cccc2c1C(=O)c1c(O)c3c(c(O)c1C2=O)C[C@@](O)(C(=O)CO)C[C@@H]3OC1CC(NC(=O)[C@H](CC(C)C)NC(=O)[C@H](CO)NC(=O)[C@H](CCC(N)=O)NC(=O)[C@@H](NC(=O)[C@H](CO)NC(=O)[C@H](C)NC(=O)[C@@H]2CCCN2C(C)=O)C2CCCCC2)C(O)C(C)O1 (some centres not stated) (Ac-PAS[Chg]QSL-X1) | 0.75 | 7.4 | > 100 | –
8 | COc1cccc2c1C(=O)c1c(O)c3c(c(O)c1C2=O)C[C@@](O)(C(=O)CO)C[C@@H]3OC1CC(NC(=O)[C@H](CC(C)C)NC(=O)[C@H](CO)NC(=O)[C@H](CO)NC(=O)[C@H](CO)NC(=O)[C@H](CCC(N)=O)NC(=O)[C@H](Cc2ccc(O)cc2)NC(=O)[C@H](CCCN)NC(C)=O)C(O)C(C)O1 (some centres not stated) (Ac-[Orn]YQSSSL-X1) | 2 | 7 | > 100 | MTD (Mus musculus [2]): 33 µM/kg; Reduction (Mus musculus [7]): 80%; Reduction (LNCaP [4]): 93%
9 | COc1cccc2c1C(=O)c1c(O)c3c(c(O)c1C2=O)C[C@@](O)(C(=O)CO)C[C@@H]3O[C@H]1C[C@H](NC(=O)[C@H](CC(C)C)NC(=O)[C@H](CO)NC(=O)[C@H](CCC(N)=O)NC(=O)[C@@H](NC(=O)[C@H](CO)NC(=O)[C@H](C)NC(=O)[C@@H]2C[C@@H](O)CN2C(=O)CCCC(=O)O)C2CCCCC2)[C@H](O)[C@H](C)O1 (Glutaryl-[Hyp]AS[Chg]QSL-{Doxorubicin(3'-N)}) [listing 1 of 2 here] | 0.5 | 5 | > 100 | –
10 | COc1cccc2c1C(=O)c1c(O)c3c(c(O)c1C2=O)C[C@@](O)(C(=O)CO)C[C@@H]3O[C@H]1C[C@H](NC(=O)[C@H](CC(C)C)NC(=O)[C@H](CO)NC(=O)[C@H](CCC(N)=O)NC(=O)[C@@H](NC(=O)[C@H](CO)NC(=O)[C@H](C)NC(=O)[C@@H]2C[C@@H](O)CN2C(=O)CCCC(=O)O)C2CCCCC2)[C@H](O)[C@H](C)O1 (Glutaryl-[Hyp]AS[Chg]QSL-{Doxorubicin(3'-N)}) [listing 2 of 2 here] | – | – | – | MTD (Mus musculus [2]): 28.6 µM/kg; Reduction (Mus musculus [8]): 87%; Reduction (LNCaP [4]): 95%
11 | COc1cccc2c1C(=O)c1c(O)c3c(c(O)c1C2=O)C[C@@](O)(C(=O)CO)C[C@@H]3O[C@H]1C[C@H](N)[C@H](O)[C@H](C)O1 [DOXORUBICIN] | – | 0.7 | 1.8 | MTD (Mus musculus [2]): 2.8 µM/kg; Reduction (Mus musculus [9]): 6%; Reduction (LNCaP [4]): 16%
12 | Ac-ANKASYQSASTE-NH2 | 0.833 | – | – | –
13 | H-ANKISYQSS-OH | > 4 | – | – | –
14 | H-ANKISYQSSSTE-OH | 1.75 | – | – | –

More lines, main results first:

Row | half-life (PSA) [h] | Molecule | EC50 (LNCaP [3]) [µM] | EC50 (DuPro) [µM] | other results
15 | 0.5 | COc1cccc2c1C(=O)c1c(O)c3c(c(O)c1C2=O)C[C@@](O)(C(=O)CO)C[C@@H]3O[C@H]1C[C@H](NC(=O)[C@H](CC(C)C)NC(=O)[C@H](CO)NC(=O)[C@H](C)NC(=O)[C@H](CO)NC(=O)[C@H](CCC(N)=O)NC(=O)[C@H](Cc2ccc(O)cc2)NC(=O)[C@H](CO)NC(=O)[C@H](C)NC(=O)[C@H](CCCCN)NC(=O)[C@H](CC(N)=O)NC(=O)[C@H](C)NC(C)=O)[C@H](O)[C@H](C)O1 (Ac-ANKASYQSASL-{Doxorubicin(3'-N)}) | 12.5 | > 100 | –
16 | 0.5 | COc1cccc2c1C(=O)c1c(O)c3c(c(O)c1C2=O)C[C@@](O)(C(=O)CO)C[C@@H]3O[C@H]1C[C@H](NC(=O)[C@H](CC(C)C)NC(=O)[C@H](CO)NC(=O)[C@H](CO)NC(=O)[C@H](CO)NC(=O)[C@H](CCC(N)=O)NC(=O)[C@H](Cc2ccc(O)cc2)NC(=O)[C@H](CO)NC(=O)[C@H](C)NC(=O)[C@H](CCCCN)NC(=O)[C@H](CC(N)=O)NC(=O)[C@H](C)NC(C)=O)[C@H](O)[C@H](C)O1 (Ac-ANKASYQSSSL-{Doxorubicin(3'-N)}) | 7 | 117 | –
17 | 0.5 | COc1cccc2c1C(=O)c1c(O)c3c(c(O)c1C2=O)C[C@@](O)(C(=O)CO)C[C@@H]3OC1CC(NC(=O)[C@H](CC(C)C)NC(=O)[C@H](CO)NC(=O)[C@H](CCC(N)=O)NC(=O)[C@H](Cc2ccc(O)cc2)NC(=O)[C@H](CO)NC(=O)[C@H](C)NC(=O)[C@H](CCCCN)NC(C)=O)C(O)C(C)O1 (some centres not stated) (Ac-KASYQSL-X1) | 4.8 | 100 | –
18 | 1.75 | Ac-ANKASYQSSSTE-NH2 | – | – | –
19 | 2.08 | Ac-ANKISYQSAKTE-NH2 | – | – | –
20 | 2.42 | Ac-ANKISYQSASTE-NH2 | – | – | –
21 | 1.83 | Ac-ANKISYQSSKTE-NH2 | – | – | –
22 | > 4 | Ac-ANKISYQSSSTE-NH2 | – | – | –
23 | 2.5 | Ac-ANKISYYSSSTE-NH2 | – | – | –
24 | 0.417 | H-SQKANKISYQSSSTEERRLHYGENG-OH | – | – | –
25 | > 3 | H-SYQSSSTE-OH | – | – | –

— ChEMBL document CHEMBL1134291, “The synthesis of a prodrug of doxorubicin designed to provide reduced systemic toxicity and greater target efficacy” (J Med Chem, 2001)
